TRPC6 inh – mouse TRPC6 channel inhibition; HEK293-TRPC6, membrane potential dye, ACh-evoked depolarization; hits give low values; B-score at 10 µM; hit rate 1.1% among 310,000; AID 2553;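 active = B-score under library mean minus 3 SD, initial fluorescence not abnormally high, positive integrated signal ratio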;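 note: B-score derived from integrated fluorescence ratio over the kinetic read; more negative B-score means stronger inhibition of depolarization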
Target sequence (Q61143 whole entry, looked up): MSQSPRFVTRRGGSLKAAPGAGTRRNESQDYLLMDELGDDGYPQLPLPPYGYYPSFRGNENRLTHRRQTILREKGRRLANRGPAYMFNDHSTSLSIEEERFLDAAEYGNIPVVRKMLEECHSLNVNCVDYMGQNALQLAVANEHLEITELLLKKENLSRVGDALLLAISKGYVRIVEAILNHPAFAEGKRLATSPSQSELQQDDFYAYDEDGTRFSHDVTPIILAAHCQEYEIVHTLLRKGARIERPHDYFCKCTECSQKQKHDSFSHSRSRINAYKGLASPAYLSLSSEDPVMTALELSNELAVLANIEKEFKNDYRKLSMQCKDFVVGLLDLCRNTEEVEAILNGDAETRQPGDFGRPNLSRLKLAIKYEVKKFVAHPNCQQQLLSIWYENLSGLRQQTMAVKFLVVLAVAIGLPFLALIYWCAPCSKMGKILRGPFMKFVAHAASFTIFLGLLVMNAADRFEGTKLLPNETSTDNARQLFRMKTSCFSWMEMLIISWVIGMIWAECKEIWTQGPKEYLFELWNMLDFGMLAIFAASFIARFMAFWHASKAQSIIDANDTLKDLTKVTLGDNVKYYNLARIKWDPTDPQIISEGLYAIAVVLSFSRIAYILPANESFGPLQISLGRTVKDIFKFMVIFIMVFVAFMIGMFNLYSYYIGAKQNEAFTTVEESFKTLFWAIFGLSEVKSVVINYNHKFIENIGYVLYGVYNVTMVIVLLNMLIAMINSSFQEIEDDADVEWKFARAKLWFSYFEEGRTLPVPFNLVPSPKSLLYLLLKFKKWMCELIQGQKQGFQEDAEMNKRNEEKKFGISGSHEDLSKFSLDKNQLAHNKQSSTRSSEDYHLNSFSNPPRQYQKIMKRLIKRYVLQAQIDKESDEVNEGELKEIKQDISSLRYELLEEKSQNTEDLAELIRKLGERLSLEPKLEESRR
TRPC4 potent – TRPC4 (mouse) allosteric potentiation | Q9QUQ5 | HEK293 TRPC4beta/mu-opioid, DAMGO EC20, Fluo-4 Ca2+ flux; hits give high values | B-score at 10 µM | hit rate 0.42% among 310,000 | AID 2227;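 active = B-score of calcium response area above 5 SD of library B-scores, with initial fluorescence ratio within 5 SD of library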
TRPC4 act – opens the mouse TRPC4 cation channel; HEK293 TRPC4beta/mu-opioid, Fluo4 calcium fluorescence; hits give high values; B-score at 10 µM; hit rate 0.49% among 310,000; AID 2237;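 active = B-score above 5 SD of library B-scores, and initial fluorescence ratio not above library mean plus 5 SD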;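 note: positive B-score marks a calcium rise read as TRPC4 activation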
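Assay system – TRPC4beta and mu-opioid receptor HEK293 stable cells · Measured by – Fluo4 fluorescence, kinetic · Schedule – dye loading 45 min room temperature, 110 s kinetic read · Read-out – B-scored integrated calcium fluorescence ratio · Controls – buffer and maximal DAMGO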
TRPC4 inh – inhibitors of mouse TRPC4 channel | hit rate 0.39% among 300,000 | HEK293 TRPC4beta/mu-opioid, DAMGO-evoked Fluo4 calcium flux; hits give low values | Q9QUQ5 | AID 2247 | B-score at 10 µM;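 active = B-score over 3 SD under the library average, no early fluorescence shift, positive overall ratio signal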
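Assay system: HEK293 cells with stable TRPC4beta plus mu-opioid receptor expression. Dosing: single dose. Measured by: Fluo4 Ca2+ flux fluorescence. Also added: DAMGO in two steps, submaximal then maximal. Read-out: B score from integrated Fluo4 fluorescence ratio.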
TRPC6 act – activators of mouse TRPC6 channel | Q61143 | HEK293-TRPC6 membrane potential dye fluorescence; hits give high values | B-score at 10 µM | hit rate 0.13% among 310,000 | AID 2550;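 active = B-score of the integrated fluorescence ratio above library mean plus 3 SD, and starting fluorescence ratio within library mean plus 5 SD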;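 note: higher score means more depolarization so channel activation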
HEK293 MPD ctr – checks TRPC6 modulator effects in parental HEK293 cells; shares compounds with TRPC6 inh; membrane potential dye fluorescence; membrane potential signal change, % at 10 µM; hit rate 51% among 2,400; AID 488924;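 active = membrane potential signal moves up or down beyond 5 SD from buffer-only wells, on both duplicate plates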
HEK293 MPD ctr 2 – parental HEK293 nonspecific activity of TRPC6 modulators, second screen; inhibition, % at 10 µM; shares compounds with TRPC6 inh; AID 488926; hit rate 14% among 2,400; membrane potential dye fluorescence; after compound, maximal acetylcholine stimulation;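 active = membrane potential signal drops by more than 5 SD from the mean control signal, in both duplicate plates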
TRPC4/MOR mod – selectivity of TRPC6 modulators against mouse TRPC4; HEK293 TRPC4/mu-opioid, membrane potential fluorescence; shares compounds with TRPC6 inh; percent change from control (negative = decrease, positive = increase), % at 10 µM; hit rate 69% among 2,400;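 active = membrane potential signal moved up or down beyond 5 SD of buffer control wells, in both duplicate plates, actives on both sides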
TRPC4/MOR inh 2 – second check of whether TRPC6 modulators also affect mouse TRPC4 | inhibition, % at 10 µM | hit rate 55% among 2,400 | shares compounds with TRPC6 inh | HEK293 TRPC4/mu-opioid, membrane potential dye fluorescence; stimulated with maximal-effect DAMGO | AID 488928;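 active = drop in membrane potential signal beyond 5 SD of the control wells in both duplicate plates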;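 note: TRPC4 counter screen for TRPC6 hits run under conditions tuned for TRPC6 not TRPC4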
TRPC6 inh conf – confirmation of mouse TRPC6 inhibitors. AID 488960. HEK293-TRPC6, membrane potential dye, ACh-evoked depolarization. shares compounds with TRPC6 inh. hit rate 43% among 3,300. inhibition, % at 10 µM;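 active = fluorescence ratio falls more than 5 SD below the full-stimulation control mean, in both duplicate runs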;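 note: integrated fluorescence ratio of peak minus minimum over baseline after agonist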
TRPC6 act confirm – confirmation of mouse TRPC6 activators; shares compounds with TRPC6 inh; HEK293-TRPC6 membrane potential dye fluorescence, FDSS; activation, % at 10 µM; hit rate 11% among 2,800; AID 488961;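 active = ratio signal rise beyond 5 SD above unstimulated control wells' mean, seen in both duplicate runs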
Numbers stand for hits. Rows were chosen to be rich in hits. Some 2.3% of all compounds tested hit in one or more screens of this group.

`COc1ccc(C(CCNCc2ccc(OC(C)C)cc2)C(C)C)cc1` (stereo not given) gave TRPC6 inh inactive, TRPC4 potent inactive, TRPC4 act inactive, TRPC4 inh inactive and TRPC6 act inactive.
For COc1ccc(Cn2c(-c3ccc(C)cc3)c[n+]3ccccc23)cc1 the results were TRPC6 inh -6.2, TRPC4 potent inactive, TRPC4 act inactive, TRPC4 inh inactive, TRPC6 act inactive, HEK293 MPD ctr -232%, HEK293 MPD ctr 2 inactive, TRPC4/MOR mod -30%, TRPC4/MOR inh 2 48%, TRPC6 inh conf 46% and TRPC6 act confirm inactive.
Screening COc1ccc(OC)c(S(=O)(=O)N2CCCC(C(=O)NCc3cccnc3)C2)c1 (stereo not given) returned TRPC6 inh inactive, TRPC4 potent inactive, TRPC4 act inactive, TRPC4 inh inactive and TRPC6 act inactive.
`COc1ccc(/C=C(/NC(=O)/C=C/c2ccccc2)C(=O)N2CCOCC2)cc1` gave TRPC6 inh -5.84, TRPC4 potent inactive, TRPC4 act inactive, TRPC4 inh inactive, TRPC6 act inactive, HEK293 MPD ctr inactive, HEK293 MPD ctr 2 inactive, TRPC4/MOR mod inactive, TRPC4/MOR inh 2 inactive, TRPC6 inh conf 41.5% and TRPC6 act confirm inactive.
`COc1cc2c(=O)n(CCC(=O)NCC3CCCO3)c(=O)n(CC(=O)Nc3ccc(C)cc3C)c2cc1OC` (stereo not given) gave TRPC6 inh inactive, TRPC4 potent inactive, TRPC4 act inactive, TRPC4 inh inactive and TRPC6 act inactive.
Screening O=C1C(=O)N(Cc2cccnc2)C(c2cccc(Br)c2)/C1=C(/O)c1ccc2c(c1)OCO2 (stereo not given) returned TRPC6 inh inactive, TRPC4 potent inactive, TRPC4 act inactive, TRPC4 inh inactive and TRPC6 act inactive.
`CCOC(=O)C(NC(=O)C1C(C)N1S(=O)(=O)c1ccc(C)cc1)C(=O)OCC` (stereo not given) gave TRPC6 inh inactive, TRPC4 potent inactive, TRPC4 act inactive, TRPC4 inh inactive and TRPC6 act inactive.
Screening CN(C)CCCN(C(=O)c1ccc(Cl)s1)c1nc2cc3c(cc2s1)OCO3 returned TRPC6 inh -6.1, TRPC4 potent inactive, TRPC4 act 100, TRPC4 inh inactive, TRPC6 act inactive, HEK293 MPD ctr inactive, HEK293 MPD ctr 2 inactive, TRPC4/MOR mod -22%, TRPC4/MOR inh 2 84%, TRPC6 inh conf 48% and TRPC6 act confirm inactive.
For O=C(NNC1=C(C(=O)C(F)(F)F)CCC1)c1ccccc1O the results were TRPC6 inh -5.2, TRPC4 potent inactive, TRPC4 act inactive, TRPC4 inh inactive, TRPC6 act inactive, HEK293 MPD ctr inactive, HEK293 MPD ctr 2 inactive, TRPC4/MOR mod inactive, TRPC4/MOR inh 2 inactive, TRPC6 inh conf 38% and TRPC6 act confirm inactive.
For COCCN(C(=O)COC(=O)c1cc2ccccc2cc1O)c1c(N)n(Cc2ccccc2)c(=O)[nH]c1=O the results were TRPC6 inh inactive, TRPC4 potent inactive, TRPC4 act inactive, TRPC4 inh inactive and TRPC6 act inactive.

Screening data (PubChem BioAssay)
